# Active and inactive are the calls of the source. No cut-off for these calls is given here.
# Tests used:
# [1] = Displacement of [3H]epibatidine from alpha4beta2* nAChR in Sprague-Dawley rat brain P2 membrane after 90 mins by liquid scintillation counting; assay type: tissue-based
# In short: (§1)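 Rat forebrain P2, calf adrenal P1 or Torpedo californica electroplax P1 membranes (60 µg protein) with 0.5 nM (±)-[3H]epibatidine in HEPES-salt solution (15 mM HEPES, 120 mM NaCl, 5.4 mM KCl, 0.8 mM MgCl2, 1.8 mM CaCl2) at 22 °C. Run in duplicate. Nonspecific binding defined with 300 µM (−)-nicotine. Filtered on PEI-soaked GF/B filters. Ki derived from IC50 by Cheng-Prusoff, Kd 10 pM.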
# [2] = Displacement of [3H]MLA from alpha7* nAChR in Sprague-Dawley rat brain P2 membrane after 180 mins by liquid scintillation counting
# [3] = Displacement of [3H]epibatidine from alpha3beta4* nAChR in calf adrenal P1 membrane after 90 mins by liquid scintillation counting; assay type: cell membranes, Bos taurus; in short: as §1
# [4] = Displacement of [3H]epibatidine from (alpha1)2beta1gammadelta nAChR in electric ray electroplax P1 membrane after 90 mins by liquid scintillation counting; set-up: species or system Tetronarce californica; in short: as §1
# [5] = Displacement of [3H]MLA from alpha7* nAChR in rat brain membrane; assay type: cell membranes
# In short: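 Rat brain crude P2 membranes in HEPES-salt solution (15 mM HEPES, 120 mM NaCl, 5.4 mM KCl, 0.8 mM MgCl2, 1.8 mM CaCl2), 22 °C, duplicates. [3H]MLA 2 nM final, 180 min; nonspecific binding with 1 µM MLA. GF/B filtration (1% PEI presoaked), scintillation counting. Nonlinear regression IC50; Ki by Cheng-Prusoff with Kd = 1 nM.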
# Rattus norvegicus = species on record: Rattus norvegicus; experiment: Displacement of [3H]epibatidine from alpha4beta2* nAChR in Sprague-Dawley rat brain P2 membrane up to 50 uM after 90 mins by liquid scintillation counting; assay type: tissue-based
Ki [1],Ki [2],Ki [3],Structure (SMILES),Ki [4],Ki [5],Activity (Rattus norvegicus)
> 10 µM,> 10 µM,> 10 µM,CCCCCCCCCCCCn1cc(C[N+](C)(C)C)c2ccccc21,–,–,–
> 10 µM,> 10 µM,> 10 µM,CCCCCCCCCCCCn1cc(CN(C)C)c2ccccc21,–,–,–
> 10 µM,> 10 µM,> 10 µM,CCCCCCCCCCCCn1cc(CCCN(C)C)c2ccccc21,–,–,–
> 10 µM,–,> 10 µM,CCCCCCCCCCCCn1cc(CC[N+](C)(C)C)c2ccccc21,–,–,–
> 10 µM,–,> 10 µM,CCCCCCCCn1cc(CCCN(C)C)c2ccccc21,–,–,–
> 10 µM,> 10 µM,> 10 µM,CCCCCCCCCCn1cc(CCCN(C)C)c2ccccc21,–,–,–
> 10 µM,> 10 µM,> 10 µM,CCCCCCCCCCn1cc(CN(C)C)c2ccccc21,–,–,–
0.706 µM,> 5 µM,3.4 µM,CCCCCCCCn1cc(C[N+](C)(C)C)c2ccccc21,–,–,–
> 10 µM,> 10 µM,> 10 µM,CCCCCCCCCCn1cc(CCC[N+](C)(C)C)c2ccccc21,–,–,–
> 10 µM,–,> 10 µM,CCCCCCCCCCCCn1cc(CCN(C)C)c2ccccc21,–,–,–
> 10 µM,> 10 µM,> 10 µM,CCCCCCCCCCCCn1cc(CCC[N+](C)(C)C)c2ccccc21,–,–,–
> 10 µM,> 10 µM,> 10 µM,CCCCCCCCn1cc(CN(C)C)c2ccccc21,–,–,–
> 10 µM,> 10 µM,> 10 µM,CCCCCCCCCCn1cc(C[N+](C)(C)C)c2ccccc21,–,–,–
0.243 µM,> 1 µM,> 10 µM,CCCCCCCCn1cc(CCC[N+](C)(C)C)c2ccccc21,–,–,–

# The next lines start with the compound.
Structure (SMILES),Ki [1],Ki [2],Ki [3],Ki [4],Ki [5],Activity (Rattus norvegicus)
CN1CCC[C@H]1c1cccnc1 [NICOTINE],0.00085 µM,0.129 µM,0.0753 µM,–,–,–
CCCCCCCCCCn1cc(CCN(C)C)c2ccccc21,> 10 µM,–,> 10 µM,–,–,–
CNCCc1cn(CC=C(C)C)c2ccccc12,> 10 µM,> 10 µM,> 10 µM,–,–,–
CC(C)=CCn1cc(CCN(C)C)c2ccccc21,> 10 µM,> 10 µM,1.82 µM,–,–,–
CN(C)CCc1cn(C)c2ccccc12,> 10 µM,–,3.68 µM,–,–,–
CCCCCCCCn1c(C[N+](C)(C)C)cc2ccccc21,> 10 µM,> 10 µM,> 10 µM,–,–,–
C=CCn1cc(CCNC)c2ccccc21,> 10 µM,–,> 10 µM,–,–,–
Cn1cc(CC[N+](C)(C)C)c2ccccc21,> 10 µM,> 10 µM,2.01 µM,> 10 µM,–,–
CNCCc1cn(C)c2ccccc12,> 10 µM,–,> 10 µM,–,–,–
C=CCn1cc(CCN(C)C)c2ccccc21,> 10 µM,> 10 µM,2.85 µM,–,–,–
CC(C)=CCn1cc(C[N+](C)(C)C)c2ccccc21,0.435 µM,> 10 µM,> 10 µM,–,–,–
CC(C)=CCn1cc(C[N+](C)(C)C)c2ccc(Br)cc21,0.203 µM,> 1 µM,> 1 µM,–,–,–
CC(C)=CCn1cc(CC[N+](C)(C)C)c2ccccc21,0.136 µM,0.862 µM,0.0939 µM,2.36 µM,–,–
CCCCCCCCn1cc(CCN(C)C)c2ccccc21,> 10 µM,> 10 µM,> 10 µM,> 10 µM,–,–
CC(C)=CCn1cc(CC[N+](C)(C)C)c2ccc(Br)cc21,0.412 µM,1.53 µM,5.33 µM,> 10 µM,–,–
CCCCCCCCn1c(CN(C)C)cc2ccccc21,> 10 µM,> 10 µM,> 10 µM,–,–,–
CC(C)=CCn1cc(CN(C)C)c2ccc(Br)cc21,1.38 µM,–,> 10 µM,–,–,–
CC(C)=CCn1cc(CN(C)C)c2ccccc21,> 10 µM,–,> 10 µM,–,–,–
CC(C)=CCn1cc(CC[N+]2(C)CCCC2)c2ccccc21,> 10 µM,–,–,–,–,–
CCCCCCCCn1cc(CC[N+](C)(C)C)c2ccccc21,0.527 µM,–,> 10 µM,–,–,–
C=CCn1cc(CC[N+](C)(C)C)c2ccccc21,0.517 µM,6.8 µM,0.365 µM,> 10 µM,–,–
CNCCc1cn(CC=C(C)C)c2cc(Br)ccc12 [DEFORMYLFLUSTRABROMINE B],> 10 µM,–,> 10 µM,–,17 µM,inactive
CCCCCCCCCCn1cc(CC[N+](C)(C)C)c2ccccc21,> 10 µM,–,> 10 µM,–,–,–

# From ChEMBL document CHEMBL2034815, “Synthesis and evaluation of N(1)-alkylindole-3-ylalkylammonium compounds as nicotinic acetylcholine receptor ligands” (Bioorg Med Chem, 2012)
